Most compounds without a hit are left out; they make up all but 12% or so of the library.
Autophagy mod: modulators of autophagy; MEF GFP-LC3 puncta imaging; test concentration mostly 10 µM; calls only at 10 µM (by protocol); hit rate 0.98% among 190,000;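 active means percentage of spot-positive cells more than 3 SD above its plate mean, without a fluorescence outlier flag or 80% toxicity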
bCat nuc transl: beta-catenin nuclear translocation modulation. HeLa beta-catenin nuclear translocation, immunofluorescence imaging. nuclear translocation activity, % at 5 µM. hit rate 0.3% among 190,000. AID 1665;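 active means nuclear translocation activity above 50% at 5 µM, with a well cell count of 50 or more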;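 further: per-cell ratio of nuclear to cytoplasmic median beta-catenin stain intensity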
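Test system: human HeLa cell line; Doses: 5 µM primary, 0.02–20 µM confirmation; Incubation: 24 h compound exposure, 37°C; Detection: beta-catenin immunofluorescence imaging with DAPI; Read-out: beta-catenin nuclear/cytoplasmic ratio, % activation.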
Lmaj promast: inhibitors of Leishmania major promastigote growth; hit rate 9% among 200,000; inhibition, % at 10 µM; Leishmania major promastigotes, resazurin fluorescence viability; AID 1063; in the data active means inhibition above about 50%;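 further: promastigotes grown with compound for 44 hours at 28 °C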
MT stabilize HCS: microtubule stabilization, imaging screen; hit rate 0.83% among 200,000; % tubulin-high responders, % at 10 µM; HeLa tubulin immunostaining HCS, 24 h; share of cells brighter than vehicle mean+2SD;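 active means plate Z-score above 3 for both tubulin-high and condensed-nucleus cell shares, with cell loss under 80%, at 10 µM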;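 further: anti alpha tubulin signal scored within the nucleus-defined area of each cell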
Dynein transport: dynein cargo transport inhibition | hit rate 0.47% among 220,000 | 3617.4 mouse cells, GR-EGFP nuclear translocation imaging; test concentration mostly 20 µM; stimulated with dexamethasone, 1 µM; hits give low values | z-score, hits read low | AID 1381;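 active means plate z-score of nuclear minus cytoplasmic receptor signal below a set negative limit, without overly bright fluorescence or cell loss, cut at about -3.5 in these data, passing the limit was not always enough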;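 further: z-score of nuclear minus cytoplasmic ring GR-EGFP intensity difference per well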
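Schedule: 48 h induction, then 1 h compound, then 30 min agonist, 37 °C. Buffer or medium: tetracycline-free induction medium containing charcoal-stripped FBS. Reagent: 1.0 µM final dexamethasone stimulus. Evaluation: nuclear versus cytoplasmic GR-EGFP signal, averaged per well. Signal: high-content fluorescence imaging after fixation.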
CHOP inhibitor: blocks CHOP induction under ER stress; CHO-K1 CHOP-promoter luciferase, tunicamycin-induced, 15-18 h; inhibition, % at 10 µM; hit rate 3.8% among 220,000; AID 2732;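 active means compounds that reduced the stress-induced luciferase reporter signal by more than about 70% of percent inhibition, limit read from the data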
Large screens that a line does not name were inactive.

Cc1c(N2C(=O)/C(=C\c3ccccc3O)SC2=S)c(=O)n(-c2ccccc2)n1C	none (no result: Autophagy mod, Lmaj promast, MT stabilize HCS)
Cc1c(CN(C)C)c2c(n1Cc1ccccc1)C(=O)c1ccccc1-2	Lmaj promast 75
COc1ccc(/C=N/NC(=O)Cc2csc(Nc3cccc(C(F)(F)F)c3)n2)c(OC)c1	CHOP inhibitor 95
COc1ccccc1Oc1ccc2c(c1)C(=O)N(c1cccc3ncccc13)C2=O	none
COc1cc2c(cc1OC)C(c1cccs1)N(C(=O)C(C)C)CC2 (centres undefined)	Lmaj promast 73
O=C1N(Cc2cccnc2)C[C@@H]2C[C@@H](c3ccc4nsnc4c3)N3CCC[C@@]123	none
O=C(Nc1ccncc1)c1cccs1	Lmaj promast 58.7
O=C1CN(C(=O)CSc2nnnn2-c2ccc(Cl)cc2)c2ccccc2N1	none
CCN1CCCC1CNC(=O)c1ccc(Sc2ccccc2Cl)c([N+](=O)[O-])c1 (centres undefined)	Lmaj promast 100.3
Cc1cccc(N2CCN(S(=O)(=O)c3ccc4c(c3)CCN4C(=O)CCC(=O)O)CC2C)c1 (centres undefined)	none (no result: bCat nuc transl)
COc1ccc(CNC(=O)C(C#N)c2nc3ccccc3nc2N2CCCC2)cc1 (centres undefined)	Autophagy mod active
CCN1/C(=N\N)c2cccc3cccc1c23	Autophagy mod active
O=C(COC(=O)Cc1ccccc1F)Nc1ccc(F)cc1F	none
COc1cccc(NC(=O)N2CCC(n3nnc4ccccc43)CC2)c1	none
CSC1=NCCN1C(=O)c1c(-c2ccccc2Cl)noc1C	CHOP inhibitor 89 (no result: bCat nuc transl)
CCOc1ccc(S(=O)(=O)N2CCN(C(=O)c3cc4c(s3)CCCC4)CC2)cc1	Lmaj promast 77.6
CC1CC(C)CN(CCCNC(=O)Cn2ncn3cccc3c2=O)C1 (centres undefined)	none
C/C(=N\NC(=O)c1cccnc1)c1cccc([N+](=O)[O-])c1	none
COc1ccc2nc(Nc3nc4cc5c(cc4s3)OCO5)sc2c1	Lmaj promast 55
CCCCn1c(/N=C/c2ccc(N(C)C)cc2)nc2ccccc21	none
CN1CCN(C(=S)c2cn(Cc3ccc(Br)cc3)c3ccccc23)CC1	Lmaj promast 53
CCN(CC(=O)Nc1ccccc1OC)CC(=O)Nc1ccccc1C(F)(F)F	MT stabilize HCS 18
O=C(/C(=C\c1ccccc1)c1nc2ccccc2[nH]1)c1ccc(Cl)cc1	Lmaj promast 100, MT stabilize HCS 22, CHOP inhibitor 87
CC1CC(OCC(O)CN2CCOCC2)CC(C)(C)C1 (centres undefined)	Lmaj promast 77
c1ccc(CC2CCN(c3nc(N4CCOCC4)nc(N4CCOCC4)n3)CC2)cc1	none (no result: bCat nuc transl, CHOP inhibitor)
COc1ccc(NC(=O)N(CCN2CCCC2)Cc2cc3cc(OC)c(OC)cc3[nH]c2=O)cc1	CHOP inhibitor 78
Cc1cc(NC(=O)Nc2ccc(Cl)c(Cl)c2)n(-c2ccccc2)n1	none (no result: Autophagy mod, Lmaj promast, MT stabilize HCS)
CCC(C)NCCOCCOc1ccccc1-c1ccccc1 (centres undefined)	Lmaj promast 85
COc1cc(C(=O)Nc2cccc(-c3nc4ncccc4o3)c2C)cc(OC)c1OC	none
Cn1c(SCc2ccccc2Cl)nc(C(F)(F)F)cc1=O	CHOP inhibitor 74
Cc1ccc(S(=O)(=O)n2nc(C)c(Br)c2C)c(C)c1C	CHOP inhibitor 89
CNc1c(N)c(=O)oc2ccccc12	none
Cc1[nH]c2ccccc2c1CCNC(=O)c1c(N)no[n+]1[O-]	none
Cc1cc(NC(=O)C2CCCCC2)ccc1NC(=O)c1ccccc1Cl	none
Cc1ccc2nc(-c3ccccc3O)c(Nc3ccc4c(c3)OCCO4)n2c1	none
C1=Nc2c(Nc3ccccc3)ncnc2Oc2ccccc21	none
COC(=O)Cc1[nH]nc2c1C(c1ccc(O)c(OC)c1)C(C#N)=C(N)O2 (centres undefined)	none (no result: Autophagy mod, Lmaj promast, MT stabilize HCS)
CC(=O)OCCNc1cc(Sc2nc3ccccc3[nH]2)c2nonc2c1[N+](=O)[O-]	CHOP inhibitor 107
COc1ccc(C)cc1NC(=O)C(OC(=O)CNC(=O)c1ccc(Br)cc1)c1ccccc1 (centres undefined)	Lmaj promast 52
COc1ccc(C(=O)COC(=O)CNC(=O)c2ccc(OC)cc2)cc1	none
COc1ccc(-c2coc3cc4oc(=O)c5ccccc5c4cc23)cc1F	bCat nuc transl 141
CC(=O)Nc1ccc(N(C(=O)CNC(=O)c2ccco2)C(C(=O)NCc2ccco2)c2ccccc2F)cc1 (centres undefined)	none
COc1ccc(S(=O)(=O)N2CCCCCC2)cc1NC(=O)Cc1cc(OC)c(OC)c(OC)c1	Lmaj promast 99.8
Cc1ccc(C2CC(=O)N3CN(Cc4ccco4)CSC3=C2C#N)cc1 (centres undefined)	none
O=C(Nc1cccc(Cl)c1N1CCCC1)c1ccc(Br)o1	CHOP inhibitor 72.6
NS(=O)(=O)c1cccc(NC(=O)COC(=O)CN2C(=O)C3CC=CCC3C2=O)c1 (centres undefined)	none
O=[N+]([O-])c1ccc(OCc2cccc(COc3ccc([N+](=O)[O-])cc3)n2)cc1	CHOP inhibitor 83
COc1ccc(NC(=O)CSc2ccccc2)c(OC)c1	none
N#Cc1ccc(-c2ccco2)nc1SCC(=O)c1ccc(Cl)cc1	Autophagy mod active
Cc1ccc2cc(C(c3nnnn3Cc3ccccc3)N3CCN(c4ccccc4)CC3)c(=O)[nH]c2c1 (centres undefined)	Lmaj promast 93
COc1ccc(CNC(=O)COc2ccc(S(=O)(=O)NC(C)C)cc2)cc1	Lmaj promast 64.6
COc1ccccc1NC(=S)NC(NC(=O)CC(C)C)C(Cl)(Cl)Cl (centres undefined)	none
N#C/C(=C/c1ccc(-c2ccc(S(N)(=O)=O)cc2)o1)C(=O)Nc1ccccc1	none
CCc1nnc(NC(=O)CSc2nnc(-c3ccccc3O)n2-c2ccc(C)cc2)s1	MT stabilize HCS 38
O=c1c2ccccc2nc(-c2ccccc2)n1Cc1ccco1	none
Cc1ccc(S(=O)(=O)c2cc3c(=O)n4ccccc4nc3n(Cc3ccco3)c2=N)cc1	Lmaj promast 62
CCOc1ccc(C(=O)CCC(=O)NC(C)C(=O)OC)cc1 (centres undefined)	none
C=CCOc1cccc(/C=N/NC(=O)CN(c2cc(Cl)ccc2OC)S(=O)(=O)c2ccc(C)c([N+](=O)[O-])c2)c1	Lmaj promast 99
CCn1nc2cc(C(=O)NCC34CC5CC(CC(C5)C3)C4)ccc2c1OC	Lmaj promast 51.1
COc1ccc(-c2nc(CS(=O)CC(=O)NCc3ccco3)c(C)o2)cc1 (centres undefined)	none
CCN(CC)c1ccc(NC(=O)c2ccco2)c(C)c1	none (no result: bCat nuc transl)
O=C(NC(=S)N1CCN(c2ccc(F)cc2)CC1)c1cccs1	none
COc1ccc2cc(C3CC(c4ccco4)=NN3S(C)(=O)=O)c(Cl)nc2c1 (centres undefined)	none (no result: Autophagy mod, Lmaj promast, MT stabilize HCS)
COc1ccc(-c2nnc(SCC(=O)Nc3ccccc3OC)o2)cc1	none
